Data as given in ChEMBL document CHEMBL1121539, “Antitumor structure-activity relations. Nitrosoureas vs. L-1210 leukemia” (J Med Chem, 1980).

Experiments:
[1] = tested on: L1210; assay: Tested for 3 log kill of leukemia cells; assay type: functional, Mus musculus
Outline: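 L-1210 leukemia cells (10^4) were inoculated intracerebrally into BDF2 mice, and drug was given intraperitoneally. The end point was the dose giving 3 log kill, expressed as log 1/C. The value comes from one or more individual experiments.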

[2] = tested on: L1210; assay: Toxicity against L-1210 leukemia cells in mice after intraperitoneal administration, activity is expressed as LD10; parameters: LD10: unit not given here; conditions: mouse, in vivo, ip
[3] = Partition coefficient (logP); assay type: physicochemical; conditions: octanol/water
Outline: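 Shake partitioning between octanol and distilled water gave log P. For carboxylate substituents, log P was taken in 0.1 N NaOH, with Na+ as counterion.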

SMILES | log(1/C) [1] | log(1/LD10) [2] | logP ([3]; read-out: logP) | logP [3] | LD10 [2]
O=NN(CCCl)C(=O)NC1CCC(=O)NC1=O (stereo not drawn) | 1.8 | 1.16 | – | – | –
O=NN(CCF)C(=O)NC1CSCSC1 | 1.78 | 0.802 | 1.54 | – | –
O=NN(CCCl)C(=O)NC1C(O)CCCC1O (stereo not drawn) | – | 1.17 | 0.16 | – | –
O=NN(CCCl)C(=O)NC1CCC(NC(=O)N(CCCl)N=O)CC1 (stereo not drawn) | – | 0.66 | 3.57 | – | –
COC1OC(COC(C)=O)C(OC(C)=O)C(NC(=O)N(CCCl)N=O)C1OC(C)=O (stereo not drawn) | – | 1.06 | 0.67 | – | –
Cc1cc(C)c(NC(=O)N(CCCl)N=O)c(C)c1 | 1.58 | 0.675 | 3.11 | – | –
CCOC(=O)C1(NC(=O)N(CCCl)N=O)CCCC1 | 0.562 | 0.072 | 2.88 | – | –
CC(=O)OCC1OCC(NC(=O)N(CCCl)N=O)C(OC(C)=O)C1OC(C)=O (stereo not drawn) | 1.79 | – | 1.87 | – | –
CCOC(=O)C1CCC(NC(=O)N(CCCl)N=O)CC1 (stereo not drawn) | 1.51 | 0.967 | 2.2 | – | –
O=NN(CCCl)C(=O)NC1(C(=O)O)CCCC1 | 0.605 | 0.308 | 1.82 | – | –
O=NN(CCF)C(=O)NC1CCCCC1 | 1.34 | 0.806 | 2.25 | – | –
O=NN(CCF)C(=O)NC1CCCCCCCCCCC1 | – | 0.496 | 5.22 | – | –
C[C@H]1CC[C@H](NC(=O)N(CCCl)N=O)CC1 | 1.55 | 0.771 | – | – | –
O=NN(CCCl)C(=O)N[C@H]1CC[C@@H](O)CC1 | 1.36 | 0.735 | – | – | –
O=NN(CCCl)C(=O)N[C@H]1CCCC[C@@H]1Cl | 1.34 | 0.672 | – | – | –
O=NN(CCCl)C(=O)N[C@@H]1CCCC[C@H]1O | 1.82 | 1.1 | 1.34 | – | –
C[C@H]1S(=O)(=O)C[C@H](NC(=O)N(CCCl)N=O)CS1(=O)=O | 1.89 | 0.801 | -0.53 | – | –

SMILES | log(1/C) [1] | log(1/LD10) [2] | logP ([3]; read-out: logP) | logP [3] | LD10 [2]
C[C@H]1CCC[C@@H](NC(=O)N(CCCl)N=O)C1 | 1.09 | 0.315 | 3.37 | – | –
O=NN(CCCl)C(=O)N[C@@H]1CCCC[C@@H]1Cl | 0.951 | 0.446 | 2.73 | – | –
CO[C@H]1CC[C@H](NC(=O)N(CCCl)N=O)CC1 | 1.44 | 0.841 | 2.09 | – | –
COC(=O)[C@H]1CC[C@H](NC(=O)N(CCCl)N=O)CC1 | – | 1.05 | 1.89 | – | –
C[C@H]1CCC[C@H](NC(=O)N(CCCl)N=O)C1 | 1.09 | – | – | 3.3 | 0.352
O=NN(CCF)C(=O)N[C@H]1CC[C@H](C(=O)O)CC1 | 1.21 | – | – | 1.1 | –
C[C@H]1CC[C@@H](NC(=O)N(CCCl)N=O)CC1 | – | 0.435 | 3.3 | – | –
O=NN(CCCl)C(=O)NC1CC2CCC1C2 (stereo not drawn) | 1.21 | 0.591 | 2.98 | – | –
O=NN(CCF)C(=O)NC1CCSc2ccccc21 (stereo not drawn) | 1.31 | 0.896 | 2.33 | – | –
CC1CC(O)C(NC(=O)N(CCCl)N=O)C(O)C1 (stereo not drawn) | – | 1.12 | 0.69 | – | –
O=NN(CCF)C(=O)NC1CS(=O)(=O)CS(=O)(=O)C1 | 1.69 | 0.626 | -1.48 | – | –
CC(=O)OCC1OC(NC(=O)N(CCCl)N=O)C(OC(C)=O)C(OC(C)=O)C1OC(C)=O (stereo not drawn) | – | 1.41 | 1.04 | – | –
CC(=O)OC1CCC(NC(=O)N(CCF)N=O)CC1 (stereo not drawn) | 1.4 | 0.884 | 1.33 | – | –
COCC1OC(O)C(NC(=O)N(CCCl)N=O)C(OC)C1OC (stereo not drawn) | 1.48 | 0.682 | 0.8 | – | –
O=NN(CCCl)C(=O)NCCCl [CARMUSTINE] | 1.59 | 0.718 | – | – | –
O=NN(CCCl)C(=O)NC1CCCCC1 [LOMUSTINE] | 1.25 | 0.613 | – | – | –
